Key:
[1] = tested on: CCRF-CEM; test: Antiproliferative activity against human CEM cells after at 100 uM 72 hrs by WST1 assay; format: functional
Method in brief: (§1)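 Cells were exposed to compound for 72 h at 37 °C in RPMI 1640 with 10% FCS. Densities (cells/mL) were CEM 0.2×10^6, Jurkat 0.6×10^6, Raji 0.4×10^6, MCF-7 and Caco-2 0.2×10^6. WST-1 was then added for 4 h and absorbance read at 492 nm. Living cells are given as % of untreated-control OD (100 = no activity), with 0.1% DMSO vehicle controls and etoposide as positive control.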

[2] = tested on: Jurkat; test: Antiproliferative activity against human Jurkat cells at 100 uM after 72 hrs by WST1 assay; format: functional; method in brief: as §1
[3] = tested on: Raji; test: Antiproliferative activity against human Raji cells at 100 uM after 72 hrs by WST1 assay; format: functional; method in brief: as §1
[4] = tested on: MCF7; test: Antiproliferative activity against human MCF7 cells at 100 uM after 72 hrs by WST1 assay; format: functional; method in brief: as §1
[5] = tested on: Caco-2; test: Antiproliferative activity against human Caco-2 cells at 100 uM after 72 hrs by WST1 assay; format: functional; method in brief: as §1
[6] = tested on: CCRF-CEM; test: Antiproliferative activity against human CEM cells after 72 hrs by WST1 assay; format: functional, cell-based
Method in brief: (§2)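 Seeding densities (cells/mL) were CEM 0.2×10^6, Jurkat 0.6×10^6, Raji 0.4×10^6, MCF-7 0.2×10^6 and Caco-2 0.2×10^6, in RPMI 1640 with 10% FCS, non-essential amino acids, pyruvate, glutamine and gentamicin. Cells were exposed to 12.5–100 µM (DMSO stocks, 0.1% DMSO controls) for 72 h at 37 °C. WST-1 was added for 4 h and read at 492 nm. IC50 is for 50% growth inhibition.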

[7] = tested on: Jurkat; test: Antiproliferative activity against human Jurkat cells after 72 hrs by WST1 assay; format: functional, cell-based; method in brief: as §2
[8] = tested on: Raji; test: Antiproliferative activity against human Raji cells after 72 hrs by WST1 assay; format: functional, cell-based; method in brief: as §2
[9] = tested on: MCF7; test: Antiproliferative activity against human MCF7 cells after 72 hrs by WST1 assay; format: functional, cell-based; conditions: MCF7, 72 h; method in brief: as §2
[10] = tested on: Caco-2; test: Antiproliferative activity against human Caco-2 cells after 72 hrs by WST1 assay; format: functional, cell-based; conditions: Caco-2, 72 h; method in brief: as §2

| SMILES | Activity [1] [%] | Activity [2] [%] | Activity [3] [%] | Activity [4] [%] | Activity [5] [%] | IC50 [6] [µM] | IC50 [7] [µM] | IC50 [8] [µM] | IC50 [9] [µM] | IC50 [10] [µM] |
| --- | --- | --- | --- | --- | --- | --- | --- | --- | --- | --- |
| C=CCN1COc2cc3c(cc2C1)c1ccccc1n3C | 1.5 | 1.5 | 10.5 | 1.5 | 2.5 | 50.1 | 50 | 56.2 | 62.6 | 32.1 |
| CCn1c2ccccc2c2c(O)c(CN(Cc3ccccn3)Cc3ccc4c(c3O)c3ccccc3n4CC)ccc21 | 53 | 97.5 | 100 | 89 | 35.5 | – | – | – | – | – |
| C=CCn1c2ccccc2c2c(O)c(CN(Cc3ccccn3)Cc3ccc4c(c3O)c3ccccc3n4CC=C)ccc21 | 78.5 | 92 | 95.5 | 94.5 | 94 | – | – | – | – | – |
| Cc1ccc(CN2COc3cc4c(cc3C2)c2ccccc2n4C)cc1 | 1 | 2.5 | 27 | 27.5 | 6.5 | 68.8 | 71.1 | 72.8 | 75 | 57.4 |
| Cn1c2ccccc2c2c3c(ccc21)CN(c1ccccc1)CO3 | 25 | 74.5 | 77 | 100 | 100 | – | – | – | – | – |
| C=CCn1c2ccccc2c2c3c(ccc21)CN(c1ccccc1)CO3 | 17 | 13.5 | 49.5 | 83 | 54.5 | – | – | – | – | – |
| C=CCN1COc2c(ccc3c2c2ccccc2n3CC=C(C)C)C1 | 4 | 2 | 3.5 | 2 | 30 | 11.8 | 11.8 | 11.9 | 37 | 43.8 |
| CC(C)=CCn1c2ccccc2c2c3c(ccc21)CN(Cc1ccccc1)CO3 | 5.5 | 7.5 | 7 | 27.5 | 53 | 37.6 | 55.5 | 39.3 | 75 | 75 |
| CC(C)=CCn1c2ccccc2c2c(O)c(CN(Cc3ccccn3)Cc3ccc4c(c3O)c3ccccc3n4CC=C(C)C)ccc21 | 100 | 100 | 100 | 100 | 100 | – | – | – | – | – |
| Cn1c2ccccc2c2c(O)c(CN(Cc3ccccn3)Cc3ccc4c(c3O)c3ccccc3n4C)ccc21 | 87.5 | 72 | 100 | 98.5 | 54 | – | – | – | – | – |
| Cn1c2ccccc2c2ccc3c(c21)CN(Cc1ccccn1)CO3 | 1 | 2 | 23 | 1.5 | 7 | 74.3 | 75 | – | – | 68.8 |
| Cn1c2ccccc2c2c3c(ccc21)CN(Cc1ccccc1)CO3 | 10 | 87 | 80 | 87 | 100 | – | – | – | – | – |
| Cn1c2ccccc2c2cc3c(cc21)OCN(Cc1ccccn1)C3 | 1.5 | 3.5 | 38 | 5 | 7.5 | 16.5 | 11.5 | 12.1 | 56.4 | 43.7 |
| C=CCN1COc2ccc3c4ccccc4n(C)c3c2C1 | 1.5 | 2 | 60.5 | 62 | 5 | – | – | – | – | – |
| Cn1c2ccccc2c2ccc3c(c21)CN(Cc1ccccc1)CO3 | 1.5 | 5.5 | 31.5 | 60.5 | 6 | 70.8 | 74.2 | 75 | 72.1 | 62.5 |
| CCn1c2ccccc2c2c3c(ccc21)CN(c1ccccc1)CO3 | 58.5 | 55 | 84 | 100 | 100 | – | – | – | – | – |
| CCn1c2ccccc2c2c3c(ccc21)CN(Cc1ccccn1)CO3 | 23 | 82 | 100 | 52 | 16 | – | – | – | – | – |
| Cn1c2ccccc2c2cc(CN(Cc3ccccn3)Cc3cc4c5ccccc5n(C)c4cc3O)c(O)cc21 | 9 | 8.5 | 70 | 24.5 | 10.5 | – | – | – | – | – |

| SMILES | Activity [1] [%] | Activity [2] [%] | Activity [3] [%] | Activity [4] [%] | Activity [5] [%] | IC50 [6] [µM] | IC50 [7] [µM] | IC50 [8] [µM] | IC50 [9] [µM] | IC50 [10] [µM] |
| --- | --- | --- | --- | --- | --- | --- | --- | --- | --- | --- |
| C=CCN1COc2c(ccc3c2c2ccccc2n3C)C1 | 4.5 | 8.5 | 9.5 | 35 | 5 | 35.7 | 69 | 43.6 | – | 32.1 |
| CCn1c2ccccc2c2c3c(ccc21)CN(Cc1ccccc1)CO3 | 31.5 | – | – | 64 | 46 | – | – | – | – | – |
| CCn1c2ccccc2c2c3c(ccc21)CN(Cc1ccc(C)cc1)CO3 | 15 | 49.5 | 31.5 | 85.5 | 93 | – | – | – | – | – |
| Cn1c2ccccc2c2cc3c(cc21)OCN(Cc1ccccc1)C3 | 0.5 | 1 | 11 | 3 | 1.5 | – | – | – | – | – |
| C=CCN1COc2c(ccc3c2c2ccccc2n3CC=C)C1 | 2 | 2.5 | 19.5 | 43 | 12 | – | – | – | – | – |
| Cc1ccc(CN2COc3c(ccc4c3c3ccccc3n4C)C2)cc1 | 55.5 | – | – | 42.5 | – | – | – | – | – | – |
| CC(c1ccccc1)N1COc2c(ccc3c2c2ccccc2n3C)C1 (centres undefined) | 40 | 80.5 | 84 | 100 | 100 | – | – | – | – | – |
| C=CCn1c2ccccc2c2c3c(ccc21)CN(Cc1ccccc1)CO3 | 5.5 | 67 | 100 | 55.5 | 56.5 | – | – | – | – | – |
| C=CCn1c2ccccc2c2c3c(ccc21)CN(Cc1ccc(C)cc1)CO3 | 9 | 3.5 | 9.5 | 66 | 54.5 | – | – | – | – | – |
| C=CCn1c2ccccc2c2c3c(ccc21)CN(Cc1ccccn1)CO3 | 14.5 | 12.5 | 31.5 | 47.5 | 55.5 | – | – | – | – | – |
| CC(c1ccccc1)N1COc2cc3c(cc2C1)c1ccccc1n3C (centres undefined) | 0.5 | 1 | 18.5 | 0 | 2 | 25.2 | 37.3 | 57.9 | 62.5 | 37.7 |
| Cc1ccc(CN2COc3ccc4c5ccccc5n(C)c4c3C2)cc1 | 1 | 1.5 | 12 | 1.5 | 3 | – | – | – | – | – |
| CC(C)=CCn1c2ccccc2c2c3c(ccc21)CN(Cc1ccc(C)cc1)CO3 | 11.5 | 13.5 | 11 | 41.5 | 48.5 | – | – | – | – | – |
| CC(c1ccccc1)N1COc2ccc3c4ccccc4n(C)c3c2C1 (centres undefined) | 0.5 | 0.5 | 19.5 | 0 | 5 | – | – | – | – | – |
| Cn1c2ccccc2c2cc3c(cc21)OCN(Cc1nc2ccccc2s1)C3 | 34 | 17 | 78 | 79 | 51 | – | – | – | – | – |
| C=CCN1COc2c(ccc3c2c2ccccc2n3CC)C1 | 4 | 6.5 | 4.5 | 10 | 34 | 44 | 75 | 43.6 | – | 25.2 |
| CCn1c2ccccc2c2c3c(ccc21)CN(C(C)c1ccccc1)CO3 (centres undefined) | 21 | – | – | 86.5 | 59 | – | – | – | – | – |
| CC(C)=CCn1c2ccccc2c2c3c(ccc21)CN(c1ccccc1)CO3 | 10.5 | 7.5 | 17 | 49 | 60 | – | – | – | – | – |

Reference: ChEMBL document CHEMBL1165902, “Synthesis and antiproliferative activity of oxazinocarbazole and N,N-bis(carbazolylmethyl)amine derivatives” (Eur J Med Chem, 2010)
